Test [1] deals with T1, DNA polymerase catalytic subunit (Herpes simplex virus (type 1 / strain 17), UniProt P04293).
T1 sequence (P04293 whole entry): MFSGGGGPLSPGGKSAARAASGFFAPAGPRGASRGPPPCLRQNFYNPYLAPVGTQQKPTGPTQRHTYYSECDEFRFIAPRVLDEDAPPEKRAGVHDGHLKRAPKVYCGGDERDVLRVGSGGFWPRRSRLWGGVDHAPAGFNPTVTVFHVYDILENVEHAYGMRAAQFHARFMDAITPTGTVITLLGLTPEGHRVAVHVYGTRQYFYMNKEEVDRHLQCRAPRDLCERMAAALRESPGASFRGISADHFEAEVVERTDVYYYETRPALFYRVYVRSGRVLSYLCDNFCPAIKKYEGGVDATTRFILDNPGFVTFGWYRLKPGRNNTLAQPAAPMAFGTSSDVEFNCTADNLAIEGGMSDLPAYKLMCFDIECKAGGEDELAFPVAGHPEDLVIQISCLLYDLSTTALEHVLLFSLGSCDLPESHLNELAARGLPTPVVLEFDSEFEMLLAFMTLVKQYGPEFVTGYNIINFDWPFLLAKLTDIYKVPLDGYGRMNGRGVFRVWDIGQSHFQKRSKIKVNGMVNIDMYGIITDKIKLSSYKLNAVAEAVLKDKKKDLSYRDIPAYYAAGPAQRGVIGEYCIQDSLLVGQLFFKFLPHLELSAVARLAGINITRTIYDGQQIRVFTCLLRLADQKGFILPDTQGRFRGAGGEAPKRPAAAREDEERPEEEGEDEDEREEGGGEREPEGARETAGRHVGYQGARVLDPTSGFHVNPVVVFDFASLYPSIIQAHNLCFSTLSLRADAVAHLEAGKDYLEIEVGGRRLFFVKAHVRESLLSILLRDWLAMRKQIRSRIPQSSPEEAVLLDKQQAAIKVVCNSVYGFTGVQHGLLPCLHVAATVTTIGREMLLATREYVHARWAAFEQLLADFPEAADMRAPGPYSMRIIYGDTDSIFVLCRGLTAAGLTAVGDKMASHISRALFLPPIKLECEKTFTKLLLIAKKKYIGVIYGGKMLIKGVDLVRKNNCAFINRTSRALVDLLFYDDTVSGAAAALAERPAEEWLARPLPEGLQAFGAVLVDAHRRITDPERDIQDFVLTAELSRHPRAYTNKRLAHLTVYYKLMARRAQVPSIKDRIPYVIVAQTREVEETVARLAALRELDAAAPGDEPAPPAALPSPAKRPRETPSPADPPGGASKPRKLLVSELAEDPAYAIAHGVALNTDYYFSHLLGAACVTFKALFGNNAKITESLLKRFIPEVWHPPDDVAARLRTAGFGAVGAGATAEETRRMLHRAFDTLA
Nature of the test: Inhibition of herpes simplex virus type 1 DNA polymerase (95 uL) activity in a solution containing […] HEPES (pH 7.5), incubation for 12 minutes at 26 degrees C. Also noted: species or system Human alphaherpesvirus 1.

Test [2] addresses T2, DNA polymerase catalytic subunit (Human cytomegalovirus (strain AD169) (HHV-5) (Human herpesvirus 5), UniProt P08546).
T2 sequence (P08546 whole entry): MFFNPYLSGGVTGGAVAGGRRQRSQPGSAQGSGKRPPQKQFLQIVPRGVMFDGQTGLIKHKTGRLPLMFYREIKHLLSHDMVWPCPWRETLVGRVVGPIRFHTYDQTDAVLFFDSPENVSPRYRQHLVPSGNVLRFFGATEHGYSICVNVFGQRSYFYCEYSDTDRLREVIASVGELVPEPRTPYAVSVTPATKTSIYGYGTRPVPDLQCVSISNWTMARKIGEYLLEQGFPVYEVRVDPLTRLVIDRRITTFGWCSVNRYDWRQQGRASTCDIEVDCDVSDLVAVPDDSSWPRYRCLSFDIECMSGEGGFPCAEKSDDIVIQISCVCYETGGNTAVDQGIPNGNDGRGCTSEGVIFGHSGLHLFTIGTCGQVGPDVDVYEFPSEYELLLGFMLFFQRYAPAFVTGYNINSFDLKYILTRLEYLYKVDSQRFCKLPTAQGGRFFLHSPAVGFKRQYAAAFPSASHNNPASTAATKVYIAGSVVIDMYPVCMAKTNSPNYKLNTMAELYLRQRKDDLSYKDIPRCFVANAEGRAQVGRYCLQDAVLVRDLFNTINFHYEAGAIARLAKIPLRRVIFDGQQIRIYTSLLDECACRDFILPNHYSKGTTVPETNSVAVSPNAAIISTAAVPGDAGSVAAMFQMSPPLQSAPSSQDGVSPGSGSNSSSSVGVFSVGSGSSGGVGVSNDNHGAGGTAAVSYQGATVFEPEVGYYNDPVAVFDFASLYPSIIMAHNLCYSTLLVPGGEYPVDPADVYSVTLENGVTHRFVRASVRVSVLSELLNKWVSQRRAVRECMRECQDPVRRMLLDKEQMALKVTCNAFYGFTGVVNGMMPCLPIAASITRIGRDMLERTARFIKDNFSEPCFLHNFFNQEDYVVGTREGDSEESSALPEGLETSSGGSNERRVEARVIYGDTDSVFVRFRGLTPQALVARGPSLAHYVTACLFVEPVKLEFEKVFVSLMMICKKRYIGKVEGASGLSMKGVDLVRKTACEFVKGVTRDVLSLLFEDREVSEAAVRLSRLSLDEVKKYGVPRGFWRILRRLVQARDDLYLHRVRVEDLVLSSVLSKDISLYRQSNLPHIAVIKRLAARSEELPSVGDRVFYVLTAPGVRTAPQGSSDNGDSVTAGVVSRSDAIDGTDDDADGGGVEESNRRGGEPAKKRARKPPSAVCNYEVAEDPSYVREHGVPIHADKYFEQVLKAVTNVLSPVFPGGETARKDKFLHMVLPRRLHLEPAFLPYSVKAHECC
The test is described as follows: Inhibition of human cytomegalovirus DNA polymerase (95 uL) activity in a solution containing […] HEPES (pH 7.5), incubation for 12 minutes at 26 degrees C. Also noted: species or system Human betaherpesvirus 5.

In a further test the test system is HFF. Nature of the test: Antiviral activity against human cytomegalovirus Ad169 (WT) plaque forming unit grown on Human foreskin fibroblast cells upon incubation for 1 hour at 37 degrees C with compound dissolved in DMSO. The format is functional, cell-based, Human betaherpesvirus 5. The gist of the method: (§1)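 Plaque reduction: about 50 PFU added per well of a 24-well dish of the appropriate cells, 1 h at 37 °C, then the inoculum was replaced by drug-containing DMEM with 10% FBS and 0.8% carboxymethyl cellulose. DMSO stocks were 200-fold. Plates were held at 37 °C until plaques formed. Plaques were counted microscopically or after crystal violet stain. Percent inhibition was taken against the uninhibited control, with IC50 by linear regression.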

For test [3], the system named is Vero. The test is described as follows: Antiviral activity against herpes simplex virus type 2 (V826A) plaque forming unit grown on Human foreskin fibroblast cells upon incubation for 1 hour at 37 degrees C with compound dissolved in DMSO. The test is classed as functional, cell-based. The settings on record: Chlorocebus sabaeus. A digest of the protocol: as §1

In test [4] the test system is Vero. The test is described as follows: Antiviral activity against herpes simplex virus type 1 KOS (PFAr2) plaque forming unit grown on Human foreskin fibroblast cells upon incubation for 1 hour at 37 degrees C with compound dissolved in DMSO. The format is functional, cell-based. The settings on record: Chlorocebus sabaeus. A digest of the protocol: as §1

The results in this text go back to ChEMBL document CHEMBL1141075, “4-Oxo-4,7-dihydrothieno[2,3-b]pyridines as non-nucleoside inhibitors of human cytomegalovirus and related herpesvirus polymerases” (J Med Chem, 2005).

In general, pIC50 refers to the negative decadic logarithm of the IC50, by convention in mol/L.

pIC50: −log10 of the molar value.

Consider `Cn1cc(C(=O)NCc2ccc(Cl)cc2)c(=O)c2cc(CN3CCOCC3)ccc21`, for which the pIC50 in test [1] is 6.22; in test [2], 6.15.
Consider `O=C(NCc1ccc(Cl)cc1)c1cnc2ccc(CCCO)cc2c1O`, for which the pIC50 in test [1] was 6.52; in test [2], 6.40.
Take `Cn1cc(C(=O)NCc2ccc(Cl)cc2)c(=O)c2cc(CN3CCOCC3)sc21`: the negative-log IC50 (pIC50) was 5.82 in the test with HFF, < 4.30 in the test on Vero [3] and 5.60 in the test with Vero [4].
